Activity calls are given as the source filed them. No cut-off for these calls is given here.
Tests used:
[1] = biological target: T1, Amyloid-beta precursor protein (Homo sapiens, UniProt P05067); assay: Inhibition of human biotinylated amyloid beta (1 to 42) oligomerization measured after 1 hr by ELISA
How it was run: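 HFIP/TFA-treated biotinylated Aβ1-42 in DMSO/OFB buffer incubated with compound 1 h at room temperature, stopped with 0.3% Tween 20. Captured on NeutrAvidin-coated plates blocked with OFB-T (pH 7.50), 2 h at 150 rpm. Streptavidin-HRP 1:10,000 for 1 h, TMB/H₂O₂, stopped with 2% H₂SO₄, read at 450 nm. IC50 from 4-parameter logistic fit normalized to DMSO and Tween-20 controls.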

[2] = biological target: T1, Amyloid-beta precursor protein; assay: Inhibition of human amyloid beta (1 to 40) fibrillization at 100 uM measured every 15 mins by Thioflavin-T fluorescence assay relative to control
[3] = tested on: SIM-A9; assay: Induction of phagocytosis in LPS-stimulated mouse SIM-A9 cells assessed as increase in FITC signal measured after 24 hrs by FITC analysis; type: functional, cell-based
How it was run: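 SIM-A9 cells given LPS plus compound for 24 h, then FITC-labelled killed E. coli bioparticles at 0.125 mg/mL final for 1 h at 37 °C. Extracellular signal quenched with 0.4% trypan blue. Intracellular FITC read at Ex 494/Em 518. Mean ± SD.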

[4] = tested on: SIM-A9; assay: Anti-inflammatory activity in mouse SIM-A9 cells assessed as inhibition of LPS-induced TNF-alpha production at 2.7 uM measured after 24 hrs by ELISA; type: functional, cell-based
How it was run: (§1)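 SIM-A9 cells seeded 0.25 × 10⁶/well a day ahead, then given 5 ng/mL LPS with compound for 24 h. Supernatants assayed by sandwich ELISA: capture antibody 1:250, detection antibody 1:250, avidin-HRP, TMB, stop with 2 N H₂SO₄. Read at 450 nm, 570 nm correction. Mean ± SD, n = 3.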

[5] = tested on: SIM-A9; assay: Anti-inflammatory activity in mouse SIM-A9 cells assessed as inhibition of LPS-induced IL-6 production at 2.7 uM measured after 24 hrs by ELISA; type: functional, cell-based; how it was run: as §1
[6] = tested on: SIM-A9; assay: Anti-inflammatory activity in LPS-stimulated mouse SIM-A9 cells assessed as downregulation of COX-2 expression at 2.7 uM measured after 24 hrs by Western blot analysis; type: functional, cell-based
How it was run: (§2)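 SIM-A9 murine microglia in DMEM-F12 with 10% FBS and 5% horse serum, seeded 0.25 × 10⁶ cells/well one day before. Stimulated with 5 ng/mL LPS plus compound for 24 h. Cells lysed in RIPA with protease inhibitors, protein by Micro BCA. Equal protein on SDS-PAGE, PVDF transfer, probed with iNOS, COX-2 and tubulin antibodies (1:1000), HRP chemiluminescence.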

[7] = tested on: SIM-A9; assay: Anti-inflammatory activity in LPS-stimulated mouse SIM-A9 cells assessed as downregulation of iNOS expression at 2.7 uM measured after 24 hrs by Western blot analysis; type: functional, cell-based; how it was run: as §2
[8] = Drug concentration in CD-1 mouse plasma at 5 mg/kg, po measured after 0.5 hrs by LC-MS/MS analysis; type: ADME, organism-based
How it was run: (§3)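 Male CD-1 mice dosed 5 mg/kg orally, n = 3 per time point. At 0.5 and 2.5 h, blood taken by cardiac puncture, then transcardial PBS perfusion. Brains homogenized in three volumes of PBS. Samples precipitated with cold acetonitrile, supernatant diluted with two volumes of 0.1% formic acid water, measured by LC-MS/MS. Brain/plasma ratio from these levels.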

[9] = Drug concentration in CD-1 mouse plasma at 5 mg/kg, po measured after 2.5 hrs by LC-MS/MS analysis; type: ADME, organism-based; how it was run: as §3
[10] = Drug concentration in CD-1 mouse brain at 5 mg/kg, po measured after 0.5 hrs by LC-MS/MS analysis; type: ADME, organism-based; how it was run: as §3
[11] = Drug concentration in CD-1 mouse brain at 5 mg/kg, po measured after 2.5 hrs by LC-MS/MS analysis; type: ADME, organism-based; how it was run: as §3
[12] = Ratio of drug concentration in brain to plasma of CD-1 mouse at 5 mg/kg, po after 0.5 hrs; type: ADME, organism-based; conditions: read-out: BPR; how it was run: as §3
[13] = tested on: SIM-A9; assay: Anti-inflammatory activity in mouse SIM-A9 cells assessed as inhibition of LPS-induced NO production at 2.7 uM measured after 24 hrs by Griess reagent based assay; type: functional, cell-based
How it was run: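 SIM-A9 cells given 5 ng/mL LPS with compound for 24 h. Conditioned medium mixed with sulfanilamide, then N-naphthyl-ethylenediamine, 5–10 min dark at room temperature. Absorbance at 520–550 nm, NO quantified against a standard curve. n = 3.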

[14] = Ratio of drug concentration in brain to plasma of CD-1 mouse at 5 mg/kg, po after 2.5 hrs; type: ADME, organism-based; conditions: read-out: BPR; how it was run: as §3

T1 sequence (P05067 whole entry): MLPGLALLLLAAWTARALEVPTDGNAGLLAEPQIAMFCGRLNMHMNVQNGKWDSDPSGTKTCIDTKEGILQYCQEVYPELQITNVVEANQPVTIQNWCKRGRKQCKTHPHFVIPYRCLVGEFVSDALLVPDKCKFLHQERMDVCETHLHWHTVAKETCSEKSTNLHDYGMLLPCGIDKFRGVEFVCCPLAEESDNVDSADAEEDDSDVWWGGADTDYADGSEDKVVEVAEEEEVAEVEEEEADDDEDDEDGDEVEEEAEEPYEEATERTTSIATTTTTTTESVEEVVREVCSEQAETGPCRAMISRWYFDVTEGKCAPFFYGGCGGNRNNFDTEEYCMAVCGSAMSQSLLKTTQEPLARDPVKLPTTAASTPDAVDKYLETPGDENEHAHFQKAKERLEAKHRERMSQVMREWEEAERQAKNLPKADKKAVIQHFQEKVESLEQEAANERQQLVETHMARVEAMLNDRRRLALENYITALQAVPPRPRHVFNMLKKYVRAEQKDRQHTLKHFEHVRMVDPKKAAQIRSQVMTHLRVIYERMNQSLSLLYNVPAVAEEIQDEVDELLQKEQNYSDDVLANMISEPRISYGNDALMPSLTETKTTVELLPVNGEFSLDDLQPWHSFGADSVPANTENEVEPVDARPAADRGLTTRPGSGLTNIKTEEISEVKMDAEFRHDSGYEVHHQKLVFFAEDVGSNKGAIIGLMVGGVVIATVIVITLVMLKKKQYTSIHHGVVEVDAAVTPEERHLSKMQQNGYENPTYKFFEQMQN

Structure (SMILES)	IC50 [1]	inhibition [2]	other results
CNC(=O)c1cc(C(=O)O)c(NCc2ccco2)cc1Cl	Not Active	19.1%	–
CNS(=O)(=O)c1cc(C(=O)O)c(NCC2CCCO2)cc1Cl (stereo not drawn)	–	17.5%	IC50 ([1]; read-out: IC50): 136 µM
CN(C)C(=O)c1cc(C(=O)O)c(NCc2ccco2)cc1Cl	Not Active	18.4%	–
OC(c1ccc(Br)cc1NCc1cscn1)C(F)(F)F (stereo not drawn)	Not Active	33%	Activity [3]: Active
CCCCCCNS(=O)(=O)c1cc(C(=O)O)c(NCc2ccco2)cc1Cl	–	39.2%	–
CNS(=O)(=O)c1cc(C(O)C(F)(F)F)c(NCc2ccco2)cc1Cl (stereo not drawn)	Not Active	–	–
CNS(=O)(=O)c1cc(CO)c(NCc2ccco2)cc1Cl	–	15%	–
COc1ccc(C(O)C(F)(F)F)c(NCc2cscn2)c1 (stereo not drawn)	–	6.49%	–
O=C(O)c1cc(C(=O)N2CCOCC2)c(Cl)cc1NCc1ccco1	Not Active	34%	–
CNS(=O)(=O)c1cc(-c2noc(=O)[nH]2)c(NCc2ccco2)cc1Cl	Not Active	20.2%	–
COc1ccc(C(O)C(F)(F)F)c(NCc2ccco2)c1 (stereo not drawn)	Not Active	36.8%	–
NC(=O)c1cc(C(=O)O)c(NCc2ccco2)cc1Cl	Not Active	32.4%	–
O=C(O)c1cc(S(=O)(=O)NC2CC2)c(Cl)cc1NCc1ccco1	Not Active	29.2%	–
CN(Cc1ccccc1)S(=O)(=O)c1cc(C(=O)O)c(NCc2ccco2)cc1Cl	–	inactive	Activity [4]: Active; Activity [5]: Active; Activity [6]: Active; Activity [7]: Active; Activity [3]: Active; concentration at 0.5 h [8]: 1030 ng/mL; concentration at 2.5 h [9]: 873 ng/mL; concentration at 0.5 h [10]: 0.8 ng/g; concentration at 2.5 h [11]: 0.1 ng/g; Kp at 0.5 h [12]: 0.0008
CCNC(=O)c1cc(C(=O)O)c(NCc2ccco2)cc1Cl	Not Active	24.6%	–
O=C(O)c1cc(S(=O)(=O)Nc2ccccc2)c(Cl)cc1NCc1ccco1	–	17.4%	–
O=C(O)c1cc(S(=O)(=O)NC2CCCCC2)c(Cl)cc1NCc1ccco1	–	11.3%	–
O=C(Nc1ccccc1)c1cc(C(=O)O)c(NCc2ccco2)cc1Cl	Not Active	29.4%	–
OC(c1ccc(Br)cc1NCc1ccco1)C(F)(F)F (stereo not drawn)	Not Active	81.3%	Activity [4]: Active; Activity [5]: Active; Activity [13]: Active; Activity [6]: Active; Activity [7]: Active
OC(c1ccc(Cl)cc1NCc1cscn1)C(F)(F)F (stereo not drawn)	Not Active	27.9%	–

Structure (SMILES)	IC50 [1]	inhibition [2]	other results
O=C(O)c1cc(S(=O)(=O)NCCc2ccccc2)c(Cl)cc1NCc1ccco1	Not Active	inactive	–
CNS(=O)(=O)c1cc(-c2nnn[nH]2)c(NCc2ccco2)cc1Cl	–	14.1%	–
CCNS(=O)(=O)c1cc(C(=O)O)c(NCc2ccco2)cc1Cl	–	21.3%	–
O=C(O)c1ccc(F)cc1NCc1ccco1	–	12.4%	–
O=C(O)c1cc(S(=O)(=O)NCc2ccccc2)c(Cl)cc1NCc1ccco1	Not Active	11.8%	–
CC(NS(=O)(=O)c1cc(C(=O)O)c(NCc2ccco2)cc1Cl)c1ccccc1 (stereo not drawn)	–	17.6%	–
CNC(=O)c1cc(S(=O)(=O)NC)c(Cl)cc1NCc1ccco1	–	inactive	Activity [3]: Active
O=C(O)c1cc(S(=O)(=O)N2CCOCC2)c(Cl)cc1NCc1ccco1	–	inactive	–
Cc1ccc(CNS(=O)(=O)c2cc(C(=O)O)c(NCc3ccco3)cc2Cl)cc1	Not Active	inactive	–
CNS(=O)(=O)c1cc(C(=O)O)c(NCc2ccco2)cc1Cl	–	inactive	Activity [3]: Active
O=C(O)c1cc(S(=O)(=O)N2CCCCC2)c(Cl)cc1NCc1ccco1	Not Active	19.1%	–
OC(c1ccc(Cl)cc1NCc1ccco1)C(F)(F)F (stereo not drawn)	Not Active	60.7%	Activity [4]: Active; Activity [5]: Active; Activity [13]: Active; Activity [6]: Active; Activity [7]: Active
CN(C)S(=O)(=O)c1cc(C(=O)O)c(NCc2ccco2)cc1Cl	–	inactive	–
CNS(=O)(=O)c1cc(C(=O)N(C)C)c(NCc2ccco2)cc1Cl	–	25.2%	Activity [3]: Active; concentration at 0.5 h [8]: 302 ng/mL; concentration at 2.5 h [9]: 83.2 ng/mL; concentration at 0.5 h [10]: 61.1 ng/g; concentration at 2.5 h [11]: 18.5 ng/g; Kp at 0.5 h [12]: 0.2; Kp at 2.5 h [14]: 0.22
NS(=O)(=O)c1cc(C(=O)O)c(NCc2ccco2)cc1Cl [FUROSEMIDE]	Not Active	8.56%	concentration at 0.5 h [8]: 1730 ng/mL; concentration at 2.5 h [9]: 1630 ng/mL; concentration at 0.5 h [10]: 8.7 ng/g; concentration at 2.5 h [11]: 7.8 ng/g; Kp at 0.5 h [12]: 0.005; Kp at 2.5 h [14]: 0.005
O=C(O)c1cc(C(=O)N2CCCCC2)c(Cl)cc1NCc1ccco1	Not Active	11%	–
CNS(=O)(=O)c1cc(C(N)=O)c(NCc2ccco2)cc1Cl	–	inactive	Activity [4]: Active; Activity [5]: Active; Activity [6]: Active; Activity [7]: Active; concentration at 0.5 h [8]: 38.2 ng/mL; concentration at 2.5 h [9]: 29.3 ng/mL; concentration at 0.5 h [10]: 5.2 ng/g; concentration at 2.5 h [11]: 3.5 ng/g; Kp at 0.5 h [12]: 0.14; Kp at 2.5 h [14]: 0.12
O=C(O)c1ccc(Cl)cc1NCc1ccco1	Not Active	20.2%	–
COc1ccc(CNS(=O)(=O)c2cc(C(=O)O)c(NCc3ccco3)cc2Cl)cc1	Not Active	27.8%	–
CNS(=O)(=O)c1cc(C(=O)OC)c(NCc2ccco2)cc1Cl	–	27.1%	–

Source: ChEMBL document CHEMBL4823272 (Eur J Med Chem, 2021)
